The term EC50 denotes the concentration giving half of the maximal effect. One may read the Ki as a measure of affinity in units of concentration, obtained from inhibition or displacement. Usually Emax stands for the size of the effect at its maximum, as opposed to the concentration needed.

Active and inactive are the calls of the source. No cut-off for these calls is given here.

Assay [1] addresses T1, 5-hydroxytryptamine receptor 1A (Homo sapiens, UniProt P08908).
T1 sequence (P08908 whole entry): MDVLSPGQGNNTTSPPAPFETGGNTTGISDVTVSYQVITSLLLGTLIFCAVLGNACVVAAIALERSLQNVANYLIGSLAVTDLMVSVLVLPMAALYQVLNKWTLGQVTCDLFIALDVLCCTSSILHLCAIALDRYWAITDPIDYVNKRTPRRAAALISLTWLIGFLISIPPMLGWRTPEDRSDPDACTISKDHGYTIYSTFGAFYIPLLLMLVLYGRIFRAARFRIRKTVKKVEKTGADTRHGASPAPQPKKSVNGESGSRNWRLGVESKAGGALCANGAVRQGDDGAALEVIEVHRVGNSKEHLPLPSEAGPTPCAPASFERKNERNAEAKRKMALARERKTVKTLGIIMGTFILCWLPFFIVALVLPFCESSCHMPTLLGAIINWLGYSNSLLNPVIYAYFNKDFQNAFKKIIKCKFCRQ
The assay is described as follows: Agonist activity at human 5-HT1A receptor expressed in CHO cells assessed as inhibition of forskolin-stimulated cAMP accumulation after 15 mins by ELISA. Type of assay: functional, cell-based. Put shortly: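 CHO-1A cells (10^4/well) grown 24 h, then 24 h in serum-free DMEM/F-12. Compounds co-incubated with 1 μM forskolin for 15 min at 37 °C in serum-free medium with 5 μM pargyline and 2.5 mM theophylline. Lysis in 1% Triton X-100/0.1 M HCl, cAMP measured by acetylated ELISA. Sigmoidal or Gaussian bell-shaped fits.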

Assay [2] addresses T1, 5-hydroxytryptamine receptor 1A. The assay is described as follows: Agonist activity at human 5-HT1A receptor expressed in human HeLa cell membranes assessed as stimulation of [35S]GTPgammaS binding after 20 mins by liquid scintillation counting analysis. Type of assay: functional. On the technique in general: GTPγS is a poorly hydrolysed GTP analogue; its binding reports G protein activation.

For assay [3], the target named is T2, 5-hydroxytryptamine receptor 1A (Homo sapiens) (UniProt P08908).
T2 sequence (whole entry): T1 sequence (P08908 whole entry)
The assay is described as follows: Ratio for agonist activity at human 5-HT1A receptor expressed in CHO cells by forskolin-stimulated cAMP accumulation assay to agonist activity at human 5-HT1A receptor expressed in CHO cells by beta-arrestin-2 recruitment assay. Type of assay: functional, cell-based. A general note: Changes in cAMP serve as a functional read-out for many G protein-coupled receptors.

Assay [4] deals with T2, 5-hydroxytryptamine receptor 1A (Homo sapiens). Kind of assay: Agonist activity at human 5-HT1A receptor expressed in CHO cells assessed as inhibition of forskolin-stimulated cAMP accumulation after 15 mins by ELISA relative to 5-HT. Type of assay: functional, cell-based. Put shortly: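 CHO-1A cells (10^4/well) grown 24 h, then 24 h in serum-free DMEM/F-12. Compounds co-incubated with 1 μM forskolin for 15 min at 37 °C in serum-free medium with 5 μM pargyline and 2.5 mM theophylline. Lysis in 1% Triton X-100/0.1 M HCl, cAMP measured by acetylated ELISA. Forskolin alone set as 0%, 5-HT maximum as 100%. Sigmoidal or Gaussian bell-shaped fits.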

For assay [5] the target is unchanged. The assay is described as follows: Agonist activity at human 5-HT1A receptor expressed in CHO cells after 90 mins by beta-arrestin-2 recruitment assay relative to 5-HT. Type of assay: cell-based. The method, boiled down: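 PathHunter enzyme-complementation β-arrestin-2 recruitment in CHO-K1 cells carrying HTR1A, 10^4 cells/well, plated 24–48 h at 37 °C before use. Compounds from methanol stocks, final 0.1–100 μM, applied for 90 min at 37 °C. Detection reagents then added for 60 min at room temperature, luminescence read. Pooled from 3–4 independent experiments in duplicate, with 5-HT on every plate as reference.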

For assay [6], the target named is T1, 5-hydroxytryptamine receptor 1A. The assay is described as follows: Agonist activity at human 5-HT1A receptor expressed in CHO cells after 90 mins by beta-arrestin-2 recruitment assay. Type of assay: cell-based. Put shortly:
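PathHunter enzyme-complementation β-arrestin-2 recruitment in CHO-K1 cells carrying HTR1A, 10^4 cells/well, plated 24–48 h at 37 °C before use. Compounds from methanol stocks, final 0.1–100 μM, applied for 90 min at 37 °C. Detection reagents then added for 60 min at room temperature, luminescence read.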
On the technique in general: Recruitment of arrestin is a read-out of receptor activation apart from second messengers.

Assay [7] addresses T2, 5-hydroxytryptamine receptor 1A (Homo sapiens). Kind of assay: Agonist activity at human 5-HT1A receptor expressed in CHO cells assessed as ERK1/2 phosphorylation at 1 uM after 5 mins by Western blot analysis relative to control. Type of assay: cell-based. The method, boiled down: (§1)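 CHO-1A cells (2 × 10^5/well) grown 24 h, then 24 h serum-free. Agonists given at 1 μM in medium with 5 μM pargyline and 2.5 mM theophylline for 5 min at 37 °C. Lysates in SDS buffer with protease/phosphatase inhibitors. Phospho-ERK1/2 Western blot densitometry normalized to calnexin, untreated baseline subtracted, 5-HT set as 100%. Three experiments in triplicate, one-way ANOVA with Dunnett's test against untreated.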

The target is the same in assay [8]. The assay is described as follows: Agonist activity at human 5-HT1A receptor expressed in CHO cells assessed as ERK1/2 phosphorylation at 1 uM after 5 mins by Western blot analysis relative to 5-HT. Type of assay: cell-based. Put shortly: as §1

Turning to `COc1ccc2c(c1)CC(CCN1CCN(c3ccccn3)CC1)CC2` (stereo unspecified), the EC50 in assay [1] was 20.9 nM; in assay [6], 3.55 nM. In addition, the inhibition constant (Ki) in assay [2] stood at 0.16 nM. For the same compound, the Ratio in assay [3] is less than 10. The Emax in assay [4] is 73.5%; in assay [5], 35.9%.
For `COc1cccc2c(CCCN3CCN(c4ccccn4)CC3)cccc12`, in assay [7], the result was inactive. Further, the 50% effective concentration (EC50) in assay [1] is 1.26 nM. Besides, in assay [2], the Ki amounted to 0.38 nM. Further, the Emax was 53.6% in assay [4] and 10.7% in assay [5].
With `CCCN(CCC)C1CCc2cccc(O)c2C1` (racemic), the maximal effect (Emax) in assay [5] came out at 44.5%.
Consider `COc1cccc([C@H]2CC[C@H](N3CCN(c4ccccn4)CC3)CC2)c1`, for which the figures for the EC50 in assay [1] and in assay [6] were 0.794 nM and 0.324 nM, respectively. The Ki in assay [2] was determined as 0.028 nM. Further, the Activity in assay [8] is 30.4%. Moreover, the Ratio in assay [3] was less than 10. The Emax in assay [4] is 69.5%; in assay [5] it was 27.9%.
On to `NCCc1c[nH]c2ccc(O)cc12`, for which, in assay [7], the fold change (FC) amounted to 6.4.
As for `COc1cccc2c1CCC/C2=C\CCN1CCN(c2ccccn2)CC1`, the EC50 was 2.95 nM in assay [1] and 3390 nM in assay [6]. The Ki in assay [2] was 0.31 nM. The Ratio in assay [3] was less than 10. Further, the Emax in assay [4] was found to be 66.9%; in assay [5], 22.8%.
Take `COc1cccc2c1CCCC2CCCN1CCN(c2ccccn2)CC1` (stereo unspecified): the EC50 in assay [1] is 0.776 nM. Besides, the Ki in assay [2] is 0.48 nM.
As for `COc1cccc(CCCCN2CCN(c3ccccn3)CC2)c1`, the Ki in assay [2] turned out to be 23 nM. In addition, the figures for the Emax in assay [4] and in assay [5] were 53.4% and 5.9%, respectively.
